By MIC is commonly meant the lowest concentration that inhibits growth of the organism. Low values mean greater potency, high ones weaker potency. Usually IC50 stands for the concentration that inhibits the measured activity by half. In general, inhibition refers to how much of the control response was suppressed.

Assay [1] concerns Mycobacterium tuberculosis. As to the kind of experiment: Antimycobacterial activity against Mycobacterium tuberculosis 331/88 after 21 days by micromethod. It is filed as functional. As to conditions: 331/88, 504 h. In short, it runs like this: (§1)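 Inocula: M. tuberculosis My 331/88 at 10^-3 dilution, M. avium My 330/88 at 10^-5, M. kansasii My 235/80 and clinical isolate 6509/96 at 10^-4. Compounds added in DMSO at 1000 down to 0.5 (twofold series). Read at 14 and 21 days, plus 7 days for M. kansasii. MIC taken as lowest concentration inhibiting growth.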

For assay [2], the system named is Mycobacterium kansasii. As to the kind of experiment: Antimycobacterial activity against isoniazid resistance Mycobacterium kansasii 225/80 after 21 days by micromethod. Conditions: 225/80, 504 h. It is filed as functional.
Assay [3] can be described thus: Selectivity index, ratio of IC50 for human HepG2 cells to MIC for Mycobacterium tuberculosis 331/88 after 14 days. It is filed as functional. Put shortly:
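Cytotoxicity in Hep G2 cells (passage 12), 10,000 cells/well, in MEM with 10% FBS, 1% glutamine and 1% nonessential amino acids. Cells preincubated 24 h, 37 °C, 5% CO2. Compounds in DMSO at eight concentrations in quadruplicate, 24 h. MTS-type reagent added for 1.5 h, A490 read, IC50 taken at 50% viability. SI = this IC50 over the 14-day M. tuberculosis MIC.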

Assay [4] relates to Mycobacterium kansasii. As to the kind of experiment: Antimycobacterial activity against Mycobacterium kansasii 6509/96 clinical isolate after 7 days by micromethod. It is filed as functional. As to conditions: 6509/96, 168 h. Put shortly: as §1
The test system of assay [5] is HepG2. Put plainly: Cytotoxicity against human HepG2 cells after 24 hrs by CellTiter-96 cell viability assay. The class given is functional, cell-based. Conditions: HepG2, 24 h. Put shortly: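 Hep G2 human hepatic cells (passage 12), 10,000 per well, grown 24 h at 37 °C, 5% CO2 in MEM with 1% glutamine, 10% FBS and 1% nonessential amino acids. Compounds in DMSO at eight increasing concentrations, quadruplicate, 24 h at 37 °C. Kit reagent added, 1.5 h at 37 °C, absorbance 490 nm. IC50 is the concentration reducing viability to 50% of control.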

For assay [6], the system named is Mycobacterium kansasii. As to the kind of experiment: Antimycobacterial activity against Mycobacterium kansasii 6509/96 clinical isolate after 21 days by micromethod. As to conditions: 6509/96, 504 h. The class given is functional. Put shortly:
as §1

Assay [7] deals with Mycobacterium kansasii. Put plainly: Antimycobacterial activity against isoniazid resistance Mycobacterium kansasii 225/80 after 7 days by micromethod. The class given is functional. As to conditions: 225/80, 168 h.
The test system of assay [8] is Mycobacterium tuberculosis. As to the kind of experiment: Antimycobacterial activity against Mycobacterium tuberculosis 331/88 after 14 days by micromethod. The class given is functional. As to conditions: 331/88, 336 h. In short, it runs like this: as §1
Assay [9] relates to Mycobacterium avium. As to the kind of experiment: Antimycobacterial activity against isoniazid resistance Mycobacterium avium 330/88 after 21 days by micromethod. The class given is functional. Conditions: 330/88, 504 h. In short, it runs like this: as §1
Assay [10] concerns the target T1, Isocitrate lyase (Mycobacterium tuberculosis) (UniProt P9WKK7).
T1 sequence (whole entry): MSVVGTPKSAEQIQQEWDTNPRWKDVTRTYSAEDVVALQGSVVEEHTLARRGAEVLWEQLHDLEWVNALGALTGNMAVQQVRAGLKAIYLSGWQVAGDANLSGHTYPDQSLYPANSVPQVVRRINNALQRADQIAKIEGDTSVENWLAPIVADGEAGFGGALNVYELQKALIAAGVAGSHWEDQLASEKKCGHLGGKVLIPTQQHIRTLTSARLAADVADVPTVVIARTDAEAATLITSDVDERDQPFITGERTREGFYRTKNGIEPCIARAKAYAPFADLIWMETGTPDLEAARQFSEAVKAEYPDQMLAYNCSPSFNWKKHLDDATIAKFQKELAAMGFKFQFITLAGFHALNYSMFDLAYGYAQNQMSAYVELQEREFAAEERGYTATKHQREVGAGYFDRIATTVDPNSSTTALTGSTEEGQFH
Put plainly: Inhibition of Mycobacterium tuberculosis H37Rv isocitrate lyase expressed in Escherichia coli HB101 at 10 umol/L. Put shortly: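 Isocitrate lyase assayed per Dixon–Kornberg in 96-well format. Buffer: 50 mmol/L KH2PO4, 4 mmol/L MgCl2, 4 mmol/L phenylhydrazine, 12 mmol/L cysteine, pH 7.0. Glyoxylate phenylhydrazone read at 324 nm. Compounds added in DMSO, with DMSO-alone inhibition subtracted.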

Assay [11] has as its system Mycobacterium kansasii. Put plainly: Antimycobacterial activity against isoniazid resistance Mycobacterium kansasii 225/80 after 14 days by micromethod. The class given is functional. As to conditions: 225/80, 336 h.
Assay [12] concerns Mycobacterium avium. Put plainly: Antimycobacterial activity against isoniazid resistance Mycobacterium avium 330/88 after 14 days by micromethod. The class given is functional. Conditions: 330/88, 336 h. In short, it runs like this: as §1
For assay [13], the system named is Mycobacterium kansasii. As to the kind of experiment: Antimycobacterial activity against Mycobacterium kansasii 6509/96 clinical isolate after 14 days by micromethod. The class given is functional. Conditions: 6509/96, 336 h. In short, it runs like this: as §1

≈ marks a conversion by molar mass, not a printed value.

In the case of `COc1cc(Cl)ccc1C(=O)Nc1ccc(Cl)cc1O`, the MIC in assay [1] was determined as 8 µM (≈ 2.5 µg/mL); in assay [2] it was 125 µM (≈ 39 µg/mL); in assay [4] it was 16 µM (≈ 4.99 µg/mL); in assay [6] it was 62.5 µM (≈ 19.5 µg/mL); in [7], 62.5 µM (≈ 19.5 µg/mL); in assay [8] it was 8 µM (≈ 2.5 µg/mL). Further, the MIC amounted to 125 µM (≈ 39 µg/mL) in assay [9], 62.5 µM (≈ 19.5 µg/mL) in assay [11], 62.5 µM (≈ 19.5 µg/mL) in [12] and 62.5 µM (≈ 19.5 µg/mL) in assay [13]. Besides, in [3], the “Selectivity Index” value amounted to 0.92. This molecule came in with an IC50 in assay [5] of 7.34 µM. The molecule also yielded an inhibition in assay [10] of 4%.
For the molecule `COc1ccc(Cl)cc1C(=O)Nc1cc(Cl)c(Cl)cc1O`, the MIC in [1], in [2], in assay [4], in assay [6], in assay [7] and in assay [8] was 125 µM (≈ 43.3 µg/mL) in each case. The MIC in assay [9], in assay [11], in assay [12] and in [13] was 125 µM (≈ 43.3 µg/mL) throughout. Also, the “Selectivity Index” value in assay [3] is listed as 0.02. In assay [5], the IC50 came out at 2.98 µM. In assay [10], this molecule gave an inhibition of 7%.
Take `COc1ccc(Cl)cc1C(=S)Nc1cc(Cl)c(Cl)cc1O`: the MIC turned out to be 32 µM (≈ 11.6 µg/mL) in assay [1]; 62.5 µM (≈ 22.7 µg/mL) in assay [2]; 16 µM (≈ 5.8 µg/mL) in assay [4]; 62.5 µM (≈ 22.7 µg/mL) in assay [6]; 32 µM (≈ 11.6 µg/mL) in assay [7]; 16 µM (≈ 5.8 µg/mL) in assay [8]. Moreover, the MIC came to 62.5 µM (≈ 22.7 µg/mL) in assay [9], 62.5 µM (≈ 22.7 µg/mL) in assay [11], 62.5 µM (≈ 22.7 µg/mL) in assay [12] and 32 µM (≈ 11.6 µg/mL) in [13]. In [3], the “Selectivity Index” value is listed as 0.23. For the same molecule, the IC50 in assay [5] was 3.72 µM. In assay [10], this molecule had an inhibition of 9%.
As to `COc1cc(Cl)ccc1C(=S)Nc1cc(Br)ccc1O`, the minimum inhibitory concentration (MIC) in assay [1] was 32 µM (≈ 11.9 µg/mL); in assay [2] it was 62.5 µM (≈ 23.3 µg/mL); in [4], 32 µM (≈ 11.9 µg/mL); in assay [6] it was 62.5 µM (≈ 23.3 µg/mL); in assay [7], 16 µM (≈ 5.96 µg/mL); in assay [8] it was 32 µM (≈ 11.9 µg/mL). For the same molecule, the MIC in [9] is 62.5 µM (≈ 23.3 µg/mL); in [11], 32 µM (≈ 11.9 µg/mL); in assay [12] it was 32 µM (≈ 11.9 µg/mL); in assay [13], 32 µM (≈ 11.9 µg/mL). The “Selectivity Index” value in assay [3] was determined as 0.2. The IC50 in assay [5] stood at 6.53 µM. The molecule further returned an inhibition in assay [10] of 0%.
For the molecule `COc1ccc(Cl)cc1C(=S)Nc1ccc(C(F)(F)F)cc1O`, the MIC is 62.5 µM (≈ 22.6 µg/mL) in assay [1]; 62.5 µM (≈ 22.6 µg/mL) in assay [2]; 32 µM (≈ 11.6 µg/mL) in assay [4]; 62.5 µM (≈ 22.6 µg/mL) in [6]; 62.5 µM (≈ 22.6 µg/mL) in assay [8]; 62.5 µM (≈ 22.6 µg/mL) in [9]. The MIC in assay [11] was found to be 62.5 µM (≈ 22.6 µg/mL); in [12], 32 µM (≈ 11.6 µg/mL); in assay [13] it was 62.5 µM (≈ 22.6 µg/mL). The “Selectivity Index” value in [3] amounted to 0.06. In assay [5], this molecule had a concentration for half-maximal inhibition (IC50) of 3.69 µM. The molecule also registered an inhibition in assay [10] of 21%.
As for `COc1cc(Cl)ccc1C(=O)Nc1cc(Cl)ccc1O`, the MIC was 125 µM (≈ 39 µg/mL) in assay [1]; 125 µM (≈ 39 µg/mL) in [2]; 16 µM (≈ 4.99 µg/mL) in assay [4]; 62.5 µM (≈ 19.5 µg/mL) in assay [6]; 125 µM (≈ 39 µg/mL) in [7]; 125 µM (≈ 39 µg/mL) in [8]. Besides, the minimal inhibitory concentration (MIC) in assay [9] came out at 125 µM (≈ 39 µg/mL); in [11], 125 µM (≈ 39 µg/mL); in [12], 125 µM (≈ 39 µg/mL); in assay [13], 62.5 µM (≈ 19.5 µg/mL). Further, the “Selectivity Index” value in assay [3] amounted to 0.7. This molecule also showed an IC50 in assay [5] of 87 µM. In assay [10], this molecule showed an inhibition of 0%.
`COc1ccc(Cl)cc1C(=O)Nc1cc(C(F)(F)F)ccc1O`: the MIC in assay [1] amounted to 250 µM (≈ 86.4 µg/mL); in assay [2], 62.5 µM (≈ 21.6 µg/mL); in assay [4] it was 62.5 µM (≈ 21.6 µg/mL); in assay [6], 125 µM (≈ 43.2 µg/mL); in [7], 32 µM (≈ 11.1 µg/mL); in [8] it was 250 µM (≈ 86.4 µg/mL). In addition, the MIC is 125 µM (≈ 43.2 µg/mL) in assay [9], 62.5 µM (≈ 21.6 µg/mL) in [11], 62.5 µM (≈ 21.6 µg/mL) in [12] and 125 µM (≈ 43.2 µg/mL) in [13]. For the same molecule, the “Selectivity Index” value in assay [3] is 0.06. In assay [5], this molecule gave an IC50 of 15.4 µM. The inhibition in assay [10] amounted to 0%.

The record behind these values is ChEMBL document CHEMBL2086304, “Synthesis and in vitro antimycobacterial and isocitrate lyase inhibition properties of novel 2-methoxy-2'-hydroxybenzanilides, their thioxo analogues and benzoxazoles” (Eur J Med Chem, 2012).
